Columns and labels:
Format in all cases: ADME, organism-based
[1] = AUC (infinity) in wild-type Sprague-Dawley rat at 5 mg/kg, iv by LC-MS/MS analysis; design: time infinity, dose 5 mg/kg, route intravenous; settings: plasma
In short: (§1)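 Male Sprague-Dawley knockout or age/weight-matched wild-type rats with femoral artery and vein cannulas. Crossover design: day 0 i.v. bolus 5 mg/kg sulfasalazine in water at pH 9–10, then day 3 gavage 20 mg/kg in 0.5% carboxymethyl cellulose/PBS pH 7.4. Arterial plasma was sampled to 24 h. Sulfasalazine and sulfapyridine were measured by LC-MS/MS (1–5000 ng/ml). Parameters are noncompartmental; n = 4–8, mean ± S.D.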

[2] = Half life in BCRP knockout Sprague-Dawley rat at 5 mg/kg, iv by LC-MS/MS analysis; design: dose 5 mg/kg, route intravenous; settings: in vivo
In short: (§2)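 Male Sprague-Dawley knockout rats or wild-type rats matched for age and weight, with femoral artery and vein cannulas. Crossover design: sulfasalazine 5 mg/kg iv bolus (water, pH 9–10) on day 0, then 20 mg/kg oral gavage (0.5% carboxymethyl cellulose in PBS, pH 7.4) on day 3. Arterial plasma collected 0–24 h. Sulfasalazine and sulfapyridine measured by LC-MS/MS; noncompartmental parameters; mean ± S.D., n = 4 to 8.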

[3] = Clearance in MDR1A knockout Sprague-Dawley rat at 5 mg/kg, iv by LC-MS/MS analysis; design: dose 5 mg/kg, route intravenous; settings: in vivo; in short: as §1
[4] = Volume of distribution at steady state in MRP2 knockout Sprague-Dawley rat at 5 mg/kg, iv by LC-MS/MS analysis; design: dose 5 mg/kg, route intravenous; settings: in vivo, read-out: Vdss; in short: as §2
[5] = Half life in wild-type Sprague-Dawley rat at 20 mg/kg, po by LC-MS/MS analysis; design: dose 20 mg/kg, route oral; settings: in vivo; in short: as §2
[6] = Tmax in wild-type Wistar rat at 5 mg/kg, po by LC-MS/MS analysis; design: dose 5 mg/kg, route oral; settings: in vivo
[7] = Cmax in MDR1A knockout Sprague-Dawley rat at 20 mg/kg, po by LC-MS/MS analysis; design: dose 20 mg/kg, route oral; settings: in vivo; in short: as §1
[8] = Tmax in MDR1A knockout Sprague-Dawley rat at 20 mg/kg, po by LC-MS/MS analysis; design: dose 20 mg/kg, route oral; settings: in vivo
In short: (§3)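 Male Sprague-Dawley rats (knockout or wild type, matched for age and weight) with femoral artery and vein cannulas, recovered ≥2 days. In an i.v./oral crossover with a 3-day washout, sulfasalazine was given by oral gavage at 20 mg/kg in 0.5% carboxymethyl cellulose/PBS pH 7.4. Arterial plasma was sampled 0–24 h and analysed by LC-MS/MS (1–5000 ng/ml). Noncompartmental analysis; n = 4 to 8.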

[9] = AUC (infinity) in MRP2 knockout Sprague-Dawley rat at 20 mg/kg, po by LC-MS/MS analysis; design: time infinity, dose 20 mg/kg, route oral; settings: plasma; in short: as §1
[10] = Half life in wild-type Sprague-Dawley rat at 5 mg/kg, iv by LC-MS/MS analysis; design: dose 5 mg/kg, route intravenous; settings: in vivo; in short: as §2
[11] = AUC (infinity) in MDR1A knockout Sprague-Dawley rat at 20 mg/kg, po by LC-MS/MS analysis; design: time infinity, dose 20 mg/kg, route oral; settings: plasma; in short: as §1
[12] = Tmax in MRP2 knockout Sprague-Dawley rat at 20 mg/kg, po by LC-MS/MS analysis; design: dose 20 mg/kg, route oral; settings: in vivo; in short: as §3
[13] = Volume of distribution at steady state in wild-type Wistar rat at 5 mg/kg, iv by LC-MS/MS analysis; design: dose 5 mg/kg, route intravenous; settings: in vivo, read-out: Vdss
In short: (§4)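 Male Wistar wild-type rats and Mrp2-deficient TR⁻ rats with femoral artery and vein cannulas. Sulfasalazine given as an iv bolus (5 mg/kg, water at pH 9–10) and by oral gavage, each followed by arterial plasma sampling over 24 h. Sulfasalazine and sulfapyridine measured by LC-MS/MS; noncompartmental parameters; mean ± S.D., n = 3.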

[14] = Half life in MRP2 knockout Sprague-Dawley rat at 20 mg/kg, po by LC-MS/MS analysis; design: dose 20 mg/kg, route oral; settings: in vivo; in short: as §2
[15] = Half life in BCRP knockout Sprague-Dawley rat at 20 mg/kg, po by LC-MS/MS analysis; design: dose 20 mg/kg, route oral; settings: in vivo; in short: as §2
[16] = Volume of distribution at steady state in wild-type Sprague-Dawley rat at 5 mg/kg, iv by LC-MS/MS analysis; design: dose 5 mg/kg, route intravenous; settings: in vivo, read-out: Vdss; in short: as §2
[17] = Half life in wild-type Wistar rat at 5 mg/kg, iv by LC-MS/MS analysis; design: dose 5 mg/kg, route intravenous; settings: in vivo; in short: as §4
[18] = Half life in wild-type Wistar rat at 5 mg/kg, po by LC-MS/MS analysis; design: dose 5 mg/kg, route oral; settings: in vivo; in short: as §4
[19] = Cmax in wild-type Sprague-Dawley rat at 20 mg/kg, po by LC-MS/MS analysis; design: dose 20 mg/kg, route oral; settings: in vivo; in short: as §1
[20] = Oral bioavailability in BCRP knockout Sprague-Dawley rat at 20 mg/kg by LC-MS/MS analysis; settings: in vivo; in short: as §2
[21] = Oral bioavailability in MRP2-deficient Wistar rat at 5 mg/kg by LC-MS/MS analysis; settings: in vivo; in short: as §4
[22] = Oral bioavailability in wild-type Sprague-Dawley rat at 20 mg/kg by LC-MS/MS analysis; settings: in vivo; in short: as §2
[23] = AUC (infinity) in MRP2-deficient Wistar rat at 5 mg/kg, po by LC-MS/MS analysis; design: time infinity, dose 5 mg/kg, route oral; settings: plasma
[24] = Clearance in MRP2 knockout Sprague-Dawley rat at 5 mg/kg, iv by LC-MS/MS analysis; design: dose 5 mg/kg, route intravenous; settings: in vivo; in short: as §1
[25] = Half life in MRP2-deficient Wistar rat at 5 mg/kg, po by LC-MS/MS analysis; design: dose 5 mg/kg, route oral; settings: in vivo; in short: as §4
[26] = Half life in MDR1A knockout Sprague-Dawley rat at 20 mg/kg, po by LC-MS/MS analysis; design: dose 20 mg/kg, route oral; settings: in vivo; in short: as §2
[27] = Oral bioavailability in MRP2 knockout Sprague-Dawley rat at 20 mg/kg by LC-MS/MS analysis; settings: in vivo; in short: as §2
[28] = Cmax in MRP2-deficient Wistar rat at 5 mg/kg, po by LC-MS/MS analysis; design: dose 5 mg/kg, route oral; settings: in vivo
[29] = Clearance in wild-type Wistar rat at 5 mg/kg, iv by LC-MS/MS analysis; design: dose 5 mg/kg, route intravenous; settings: in vivo
In short: (§5)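 Male Wistar wild-type or Mrp2-deficient TR⁻ rats with femoral artery and vein cannulas. Sulfasalazine was given as a 5 mg/kg i.v. bolus and as a 20 mg/kg oral dose. Arterial plasma was sampled to 24 h and analysed for parent and sulfapyridine by LC-MS/MS. Noncompartmental parameters; n = 3, mean ± S.D.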

[30] = AUC (infinity) in wild-type Wistar rat at 5 mg/kg, iv by LC-MS/MS analysis; design: time infinity, dose 5 mg/kg, route intravenous; settings: plasma; in short: as §5
[31] = Clearance in wild-type Sprague-Dawley rat at 5 mg/kg, iv by LC-MS/MS analysis; design: dose 5 mg/kg, route intravenous; settings: in vivo; in short: as §1
[32] = Oral bioavailability in wild-type Wistar rat at 5 mg/kg by LC-MS/MS analysis; settings: in vivo; in short: as §4
[33] = Clearance in MRP2-deficient Wistar rat at 5 mg/kg, iv by LC-MS/MS analysis; design: dose 5 mg/kg, route intravenous; settings: in vivo; in short: as §5
[34] = Cmax in wild-type Wistar rat at 5 mg/kg, po by LC-MS/MS analysis; design: dose 5 mg/kg, route oral; settings: in vivo
[35] = Volume of distribution at steady state in BCRP knockout Sprague-Dawley rat at 5 mg/kg, iv by LC-MS/MS analysis; design: dose 5 mg/kg, route intravenous; settings: in vivo, read-out: Vdss; in short: as §2
[36] = Oral bioavailability in MDR1A knockout Sprague-Dawley rat at 20 mg/kg by LC-MS/MS analysis; settings: in vivo; in short: as §2
[37] = AUC (infinity) in BCRP knockout Sprague-Dawley rat at 5 mg/kg, iv by LC-MS/MS analysis; design: time infinity, dose 5 mg/kg, route intravenous; settings: plasma; in short: as §1

With `O=C(O)c1cc(/N=N/c2ccc(S(=O)(=O)Nc3ccccn3)cc2)ccc1O` [SULFASALAZINE] the AUC(0-inf) [1] was 8400 ng·h/mL, the half-life [2] was 1.4 h and the clearance [3] was 13.5 mL/min/kg. For the same compound, the Vd [4] was 1.3 L/kg, the half-life [5] was 2.6 h and the Tmax [6] was 0.5 h. It also gave a Cmax [7] of 213 ng/mL, a Tmax [8] of 0.3 h and an AUC(0-inf) [9] of 635 ng·h/mL. For the same compound, the half-life [10] was 1.6 h, the AUC(0-inf) [11] was 711 ng·h/mL and the Tmax [12] was 0.25 h. For the same compound, the Vd [13] was 0.244 L/kg, the half-life [14] was 3.8 h and the half-life [15] was 1.9 h. It also gave a Vd [16] of 0.168 L/kg, a half-life [17] of 1.5 h and a half-life [18] of 2.1 h. The Cmax [19] was 185 ng/mL, the bioavailability [20] was 30% and the bioavailability [21] was 1.5%. The bioavailability [22] was 1.4%, the AUC(0-inf) [23] was 462 ng·h/mL and the clearance [24] was 22 mL/min/kg. It also gave a half-life [25] of 2.3 h, a half-life [26] of 2.3 h and a bioavailability [27] of 4%. For the same compound, the Cmax [28] was 144 ng/mL, the clearance [29] was 6.8 mL/min/kg and the AUC(0-inf) [30] was 12300 ng·h/mL. It also gave a clearance [31] of 10.4 mL/min/kg, a bioavailability [32] of 3.8% and a clearance [33] of 10.9 mL/min/kg. It also gave a Cmax [34] of 490 ng/mL, a Vd [35] of 0.408 L/kg and a bioavailability [36] of 2.8%. It also gave an AUC(0-inf) [37] of 10700 ng·h/mL.

Reference: ChEMBL document CHEMBL3526049 (Drug Metab Dispos, 2012)
